From ChEMBL document CHEMBL1148401, “Synthesis and structure-activity relationships of novel arylpiperazines as potent and selective agonists of the melanocortin subtype-4 receptor” (J Med Chem, 2004)

Tests used:
[1] = biological target: T1, Melanocortin receptor 4 (Homo sapiens, UniProt P32245); test: Binding affinity towards human melanocortin 4 receptor using [125I]NDP-alpha-MSH as a radioligand in HEK293 cells; type: cell-based
In short: (§1)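 Membranes from HEK293 cells stably expressing human MC1, MC3, MC4 or MC5 receptor, 0.5-5.0 µg protein, with 100 pM ¹²⁵I-NDP-α-MSH and WGA SPA beads. Buffer 25 mM HEPES pH 7.5, 10 mM CaCl₂, 0.3% BSA. Compound 30 µM to 300 pM. 10 h at room temperature, scintillation counting. Four-parameter logistic IC50 converted to Ki by Cheng-Prusoff; n = 2 or 4, ± SEM.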

[2] = biological target: T1, Melanocortin receptor 4; test: Agonistic potency towards human melanocortin 4 receptor, determined by 50% maximum cAMP release; type: functional
In short: (§2)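 HEK293 cells stably expressing human MC3 or MC4 receptor, suspended in HBSS/0.1% BSA/10 mM HEPES at 1 × 10⁶ cells/mL. Compound serial dilutions 10 µM to 0.1 nM; NDP-α-MSH control agonist 100 nM to 1 pM. 20 min at 37 °C, quenched with sodium acetate/Triton X-100. cAMP by SPA competition with ¹²⁵I-cAMP, 12 h. EC50 at 50% maximal cAMP release, n = 2, ± SEM.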

[3] = biological target: Melanocortin receptor 5 (Homo sapiens, UniProt P33032); test: Binding affinity towards human Melanocortin 5 receptor (MC5R) using [125I]NDP-alpha-MSH as a radioligand in membranes of HEK 293 cells; type: cell membranes, HEK293; in short: as §1
Sequence of Melanocortin receptor 5 (P33032 whole entry): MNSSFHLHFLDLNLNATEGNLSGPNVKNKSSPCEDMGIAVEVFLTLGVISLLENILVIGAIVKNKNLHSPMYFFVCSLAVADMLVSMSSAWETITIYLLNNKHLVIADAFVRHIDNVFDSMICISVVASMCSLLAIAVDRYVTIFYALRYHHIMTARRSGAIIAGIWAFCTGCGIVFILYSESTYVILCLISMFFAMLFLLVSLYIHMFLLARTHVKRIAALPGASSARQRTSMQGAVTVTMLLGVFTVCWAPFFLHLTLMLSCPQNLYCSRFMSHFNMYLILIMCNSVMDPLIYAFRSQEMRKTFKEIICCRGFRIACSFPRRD

[4] = biological target: T2, Melanocortin receptor 3 (Homo sapiens, UniProt P41968); test: Agonistic potency towards human Melanocortin 3 receptor (MC3R) was determined by 50% maximum cAMP release; type: functional; in short: as §2
T2 sequence (P41968 whole entry): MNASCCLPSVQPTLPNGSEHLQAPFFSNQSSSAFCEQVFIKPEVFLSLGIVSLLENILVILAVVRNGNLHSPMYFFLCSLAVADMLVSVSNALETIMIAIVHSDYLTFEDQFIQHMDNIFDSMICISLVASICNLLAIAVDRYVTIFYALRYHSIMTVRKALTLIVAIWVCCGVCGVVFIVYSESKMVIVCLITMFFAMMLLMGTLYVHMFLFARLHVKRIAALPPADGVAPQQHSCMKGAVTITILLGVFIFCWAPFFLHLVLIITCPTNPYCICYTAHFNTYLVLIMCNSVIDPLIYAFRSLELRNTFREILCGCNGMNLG

[5] = biological target: T2, Melanocortin receptor 3; test: Binding affinity towards human Melanocortin 3 receptor (MC3R) using [125I]NDP-alpha-MSH as a radioligand in membranes of HEK 293 cells; type: cell membranes, HEK293; in short: as §1
[6] = biological target: Melanocyte-stimulating hormone receptor (Homo sapiens, UniProt Q01726); test: Binding affinity towards human Melanocortin 1 receptor (MC1R) using [125I]NDP-alpha-MSH as a radioligand in membranes of HEK 293 cells; type: cell membranes, HEK293; in short: as §1
Sequence of Melanocyte-stimulating hormone receptor (Q01726 whole entry): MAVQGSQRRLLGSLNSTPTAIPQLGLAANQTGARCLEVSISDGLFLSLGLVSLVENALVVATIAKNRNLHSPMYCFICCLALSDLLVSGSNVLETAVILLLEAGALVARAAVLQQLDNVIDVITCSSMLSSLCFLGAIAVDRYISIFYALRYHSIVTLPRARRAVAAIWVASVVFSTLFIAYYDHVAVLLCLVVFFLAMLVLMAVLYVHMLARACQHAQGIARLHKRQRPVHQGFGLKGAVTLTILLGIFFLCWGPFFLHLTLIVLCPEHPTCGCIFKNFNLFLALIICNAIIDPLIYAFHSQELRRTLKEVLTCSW

[7] = Half-life in fischer rats at 5 mg/kg dose, administered intravenously; type: ADME, organism-based; design: dose 5 mg/kg, route intravenous; conditions: rat, in vivo, iv
In short: (§3)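 Fischer 344 rats, n = 3 per route: 5 mg/kg iv, or 30 mg/kg by gavage in 10% acacia. Retro-orbital blood into heparinized syringes at 0.5, 1, 2, 6 h after oral dosing and 0.083, 1, 2, 4, 6, 8, 24 h after iv dosing. Plasma stored at -70 °C and quantified by electrospray LC/MS/MS against standards by least-squares regression.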

[8] = Clearance in fischer rats at 5 mg/kg dose, administered intravenously; type: ADME, organism-based; design: dose 5 mg/kg, route intravenous; conditions: rat, in vivo, iv; in short: as §3
[9] = Oral bioavailability in fischer rats at 30 mg/kg dose, administered perorally; type: ADME, organism-based; conditions: rat, in vivo, read-out: Bioavailabiility; in short: as §3
[10] = Volume distribution in fischer rats at 5 mg/kg dose, administered intravenously; type: ADME, organism-based; design: dose 5 mg/kg, route intravenous; conditions: rat, in vivo, iv, read-out: Volume distribution; in short: as §3
[11] = Tmax in fischer rats at 30 mg/kg dose, administered orally; conditions: rat, in vivo, po

T1 sequence (P32245 whole entry): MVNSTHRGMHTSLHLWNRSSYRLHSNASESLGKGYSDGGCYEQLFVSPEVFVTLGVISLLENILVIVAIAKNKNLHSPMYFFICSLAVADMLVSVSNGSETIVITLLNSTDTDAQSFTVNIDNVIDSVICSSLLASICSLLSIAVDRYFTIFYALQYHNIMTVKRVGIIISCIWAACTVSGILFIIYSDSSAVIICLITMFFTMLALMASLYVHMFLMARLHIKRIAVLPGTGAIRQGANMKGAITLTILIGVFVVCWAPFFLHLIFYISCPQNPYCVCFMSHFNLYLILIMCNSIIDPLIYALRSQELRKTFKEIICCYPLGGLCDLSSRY

SMILES | Ki [1] [nM] | EC50 [2] [nM] | other results
COc1ccccc1N1CCN(C(=O)[C@@H](Cc2ccc(Cl)cc2)NC(=O)[C@H]2Cc3ccccc3CN2)CC1 | 1100 | 71 | –
CC(C)c1ccccc1N1CCN(C(=O)[C@@H](Cc2ccc(Cl)cc2)NC(=O)[C@H]2Cc3ccccc3CN2)CC1 | 720 | 110 | –
Cc1ccccc1N1CCN(C(=O)[C@@H](Cc2ccc(Cl)cc2)NC(=O)[C@H]2Cc3ccccc3CN2)CC1 | 1700 | 1300 | –
O=C(N[C@H](Cc1ccc(Cl)cc1)C(=O)N1CCN(c2ccccc2OCc2ccccc2)CC1)[C@H]1Cc2ccccc2CN1 | 640 | 150 | –
CCOc1ccccc1N1CCN(C(=O)[C@@H](Cc2ccc(Cl)cc2)NC(=O)[C@H]2Cc3ccccc3CN2)CC1 | 570 | 40 | –
CS(=O)(=O)NCc1ccccc1N1CCN(C(=O)[C@@H](Cc2ccc(Cl)cc2)NC(=O)[C@H]2Cc3ccccc3CN2)CC1 | 210 | 48 | –
CC(C)Oc1ccccc1N1CCN(C(=O)[C@@H](Cc2ccc(Cl)cc2)NC(=O)[C@H]2Cc3ccccc3CN2)CC1 | 460 | 93 | –
CCCN(CCC)Cc1ccccc1N1CCN(C(=O)[C@@H](Cc2ccc(Cl)cc2)NC(=O)[C@H]2Cc3ccccc3CN2)CC1 | 35 | 8 | –
O=C(N[C@H](Cc1ccc(Cl)cc1)C(=O)N1CCN(c2ccccc2[N+](=O)[O-])CC1)[C@H]1Cc2ccccc2CN1 | 2400 | 210 | –
Cn1ccnc1COc1ccccc1N1CCN(C(=O)[C@@H](Cc2ccc(Cl)cc2)NC(=O)[C@H]2Cc3ccccc3CN2)CC1 | 530 | 140 | –
CN(C)CCOc1ccccc1N1CCN(C(=O)[C@@H](Cc2ccc(Cl)cc2)NC(=O)[C@H]2Cc3ccccc3CN2)CC1 | 230 | 98 | –
C[C@@H](O)c1ccccc1N1CCN(C(=O)[C@@H](Cc2ccc(Cl)cc2)NC(=O)[C@H]2Cc3ccccc3CN2)CC1 | 340 | 44 | –
Cc1nccn1Cc1ccccc1N1CCN(C(=O)[C@@H](Cc2ccc(Cl)cc2)NC(=O)[C@H]2Cc3ccccc3CN2)CC1 | 140 | 21 | –
Cn1ccnc1Cc1ccccc1N1CCN(C(=O)[C@@H](Cc2ccc(Cl)cc2)NC(=O)[C@H]2Cc3ccccc3CN2)CC1 | 170 | 44 | –
O=C(N[C@H](Cc1ccc(Cl)cc1)C(=O)N1CCN(c2ccccc2Cn2ccnc2)CC1)[C@H]1Cc2ccccc2CN1 | 110 | 14 | Ki [3]: 700 nM; EC50 [4]: 1600 nM; Ki [5]: 3600 nM; Ki [6]: 4000 nM
Nc1ccccc1N1CCN(C(=O)[C@@H](Cc2ccc(Cl)cc2)NC(=O)[C@H]2Cc3ccccc3CN2)CC1 | 1700 | 200 | –
CS(=O)(=O)Nc1ccccc1N1CCN(C(=O)[C@@H](Cc2ccc(Cl)cc2)NC(=O)[C@H]2Cc3ccccc3CN2)CC1 | 220 | 16 | half-life [7]: 1.7 h; clearance [8]: 43 mL/min/kg; bioavailability [9]: 30%; Ki [3]: 1200 nM; EC50 [4]: 2000 nM; Ki [5]: 8800 nM; Ki [6]: 12000 nM; Vd [10]: 4.5 L/kg; Tmax [11]: 3 h
O=C(N[C@H](Cc1ccc(Cl)cc1)C(=O)N1CCN(c2ccccc2)CC1)[C@H]1Cc2ccccc2CN1 | 6600 | 360 | –
O=C(N[C@H](Cc1ccc(Cl)cc1)C(=O)N1CCN(c2ccccc2CO)CC1)[C@H]1Cc2ccccc2CN1 | 630 | 150 | –
CN(C)c1ccccc1N1CCN(C(=O)[C@@H](Cc2ccc(Cl)cc2)NC(=O)[C@H]2Cc3ccccc3CN2)CC1 | 1100 | 44 | –
O=C(N[C@H](Cc1ccc(Cl)cc1)C(=O)N1CCN(c2ccccc2CN2CCCC2)CC1)[C@H]1Cc2ccccc2CN1 | 24 | 39 | –
C[C@H](O)c1ccccc1N1CCN(C(=O)[C@@H](Cc2ccc(Cl)cc2)NC(=O)[C@H]2Cc3ccccc3CN2)CC1 | 350 | 34 | –
O=C(N[C@H](Cc1ccc(Cl)cc1)C(=O)N1CCN(c2ccccc2Oc2ccccc2)CC1)[C@H]1Cc2ccccc2CN1 | 640 | 400 | –
O=C(N[C@H](Cc1ccc(Cl)cc1)C(=O)N1CCN(c2ccccc2O)CC1)[C@H]1Cc2ccccc2CN1 | 1900 | 490 | –
CN(C)Cc1ccccc1N1CCN(C(=O)[C@@H](Cc2ccc(Cl)cc2)NC(=O)[C@H]2Cc3ccccc3CN2)CC1 | 60 | 7 | Ki [3]: 1400 nM; EC50 [4]: 1800 nM; Ki [5]: 7000 nM; Ki [6]: > 20000 nM
O=C(N[C@H](Cc1ccc(Cl)cc1)C(=O)N1CCN(c2ccccc2CN2CCCCC2)CC1)[C@H]1Cc2ccccc2CN1 | 27 | 37 | –
CCc1ccccc1N1CCN(C(=O)[C@@H](Cc2ccc(Cl)cc2)NC(=O)[C@H]2Cc3ccccc3CN2)CC1 | 1300 | 145 | –
CCN(CC)Cc1ccccc1N1CCN(C(=O)[C@@H](Cc2ccc(Cl)cc2)NC(=O)[C@H]2Cc3ccccc3CN2)CC1 | 34 | 14 | –
